# Assay outcomes as filed in PubChem.
# Most compounds without a hit are left out; they make up all but 2.3% or so of the library.
# TRPC4 PAM: positive allosteric modulators of TRPC4, primary screen, cell-based, mouse TRPC4beta, HEK293 mu-opioid, Fluo-4 calcium | 310,000 compounds, 0.42% hits | DAMGO EC20, Fluo-4 Ca2+ flux; active compounds read high | AID 2227, 2009 | Short transient receptor potential channel 4 (Mus musculus), Q9QUQ5 | B-score at 10 µM;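 active = B-score of calcium response area above 5 SD of library B-scores, with initial fluorescence ratio within 5 SD of library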;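 note: B-score of integrated fluorescence ratio over time as area under calcium response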
# TRPC6 act: mouse TRPC6 channel activators, primary screen, cell-based, HEK293, membrane potential dye. B-score at 10 µM. 310,000 compounds, 0.13% hits. HEK293-TRPC6 membrane potential dye fluorescence; active compounds read high. Short transient receptor potential channel 6 (Mus musculus), Q61143. AID 2550, 2010;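 active = B-score of the integrated fluorescence ratio above library mean plus 3 SD, and starting fluorescence ratio within library mean plus 5 SD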;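 note: higher score means more depolarization so channel activation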
# TRPC4 block: inhibitors of mouse TRPC4 channel, primary screen, Fluo4 calcium, HEK293 TRPC4beta/mu-opioid cells. Short transient receptor potential channel 4 (Mus musculus), Q9QUQ5. DAMGO-evoked Fluo4 calcium flux; active compounds read low. B-score at 10 µM. 300,000 compounds, 0.39% hits;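 active = B-score over 3 SD under the library average, no early fluorescence shift, positive overall ratio signal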
#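 Assay system – HEK293 line stably carrying TRPC4beta and mu-opioid receptor · Doses – single dose · Detection – Fluo4 calcium-dye fluorescence, kinetic read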
# TRPC6 inhibitor: mouse TRPC6 channel inhibitors, primary screen, cell-based, HEK293, membrane potential dye | ACh-evoked depolarization; active compounds read low | Short transient receptor potential channel 6 (Mus musculus), Q61143 | B-score at 10 µM | AID 2553, 2010 | 310,000 compounds, 1.1% hits;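 active = B-score under library mean minus 3 SD, initial fluorescence not abnormally high, positive integrated signal ratio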;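 note: B-score derived from integrated fluorescence ratio over the kinetic read; more negative B-score means stronger inhibition of depolarization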
# TRPC4 act: activators of mouse TRPC4 channel, primary screen, Fluo4 calcium, HEK293 TRPC4beta/mu-opioid cells. Fluo4 calcium fluorescence; active compounds read high. 310,000 compounds, 0.49% hits. Short transient receptor potential channel 4 (Mus musculus), Q9QUQ5. B-score at 10 µM. AID 2237, 2010;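 active = B-score above 5 SD of library B-scores, and initial fluorescence ratio not above library mean plus 5 SD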;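 note: positive B-score marks a calcium rise read as TRPC4 activation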
#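 System – HEK293 cells stably co-expressing mouse TRPC4beta and mu-opioid receptor · Signal – Fluo4 calcium-sensitive dye fluorescence, kinetic, 1 Hz baseline · Benchmarks – buffer (low) and maximal DAMGO (high) · Read-out – B score of integrated fluorescence ratio per well · Incubation – dye loading 45 min room temperature, 110 s kinetic read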
# Starred values were filed as active, the others as inactive; i = inactive.
SMILES,TRPC4 PAM,TRPC6 act,TRPC4 block,TRPC6 inhibitor,TRPC4 act
COc1ccccc1N1CCN(Cc2cc(=O)c(OCC(=O)NC3CCCC3)co2)CC1,108*,i,i,i,i
CC(C)c1ccc(C(C)NCCS(=O)(=O)c2ccc(Br)cc2)cc1 (stereo not drawn),19*,i,i,i,i
CCn1nc(C)c(CNC(=O)CC2C(=O)NCCN2CC(C)C)c1C (stereo not drawn),i,i,i,i,i
CCOc1cc(C(=S)N2CCN(C)CC2)ccc1OCC(=O)N1CCCC1,i,i,i,i,i
Cc1ccc(C)c(N2CCN(CCCNC(=O)Cn3c(=O)c4cccn4c4cccnc43)CC2)c1,i,i,-5*,i,i
CCOc1ccccc1NC(=O)CSc1nc2ccccc2c(=O)n1CC1CCCO1 (stereo not drawn),i,i,-6*,i,i
CCOC(=O)c1nn(-c2ccc(C)cc2)c(=O)cc1OCC(=O)N1CCN(c2ccccc2)CC1,i,i,i,i,i
CCCCNCCOc1ccccc1-c1ccccc1,i,i,-6*,i,i
Cc1ccc(Nc2c(-c3ccc(C)o3)nc3ncccn23)cc1,i,i,i,i,i
CCn1c2ccc(F)cc2c2nnc(NN)nc21,18*,i,i,i,i
CCOC(=O)c1c(N)sc(-c2ccccc2)c1C,i,i,i,i,i
Cc1cc(Oc2ccc(C(C)(C)C)cc2)nc(N2CCOCC2)n1,18*,i,i,i,i
Cc1onc(-c2c(F)cccc2Cl)c1C(=O)NCc1ccc(F)cc1,i,i,i,i,i
Cc1cccc(N(Cc2ccccc2)C(=O)CSC(C)C(=O)Nc2cc(C)on2)c1 (stereo not drawn),i,i,-6*,i,i
Fc1ccccc1Sc1ccccc1CNC1=NCCN1,i,i,-6*,i,i
CCOc1cc(N2CCOCC2)c(OCC)cc1NC(=O)Cc1ccc(OC)c(OC)c1,i,i,i,i,i
O=C(N/N=C/c1cccc(F)c1)NC1CCCCC1,12*,i,i,i,i
CCN(CC)C(=O)NC1CC2CCCC(C1)N2Cc1ccccc1 (stereo not drawn),i,i,i,i,i
CC1(C)CC(=O)C=C(c2ccc3c(c2)OCO3)C1,i,i,i,i,i
CNC[C@H](O)c1ccc(O)c(O)c1,i,i,i,i,i
CCCN(c1nc(C)cc(OC)n1)S(=O)(=O)c1ccccc1,i,i,-5*,i,i
Cn1c2ccccc2c(=O)c2c(=O)n(-c3ccccc3)c(-c3ccc(C(C)(C)C)cc3)nc21,21*,i,i,i,i
CC(C)Cn1c(N2CCN(CC(=O)Nc3ccc(Cl)cc3)CC2)nc2ccccc21,i,i,i,i,i
CCOC(=O)CC1C(=O)NCCN1c1nc2ccc(C)cn2c(=O)c1/C=C1\SC(=S)N(CC(C)C)C1=O (stereo not drawn),i,i,i,i,i
COc1ccc(CC(O)CC2c3c(cc4c(c3OC)OCO4)CCN2C)cc1 (stereo not drawn),i,i,-6*,i,58*
SMILES,TRPC4 PAM,TRPC6 act,TRPC4 block,TRPC6 inhibitor,TRPC4 act
Cc1ccc(SCc2cn3c(C)csc3n2)cc1,i,i,i,i,i
Cc1ccc(S(=O)(=O)N2CCC(C(=O)NCCCOC(C)C)CC2)cc1,i,i,i,i,i
CC1CCC(NC(=O)CSc2nncs2)CC1 (stereo not drawn),i,i,i,i,i
Cc1ccc(S(=O)(=O)N[C@H](C(=O)N2CCC(C(=O)N[C@H](C(=O)O)c3ccccc3)CC2)C(C)C)cc1,i,i,i,i,i
COC(=O)C1(c2ccccc2)NC(c2ccc(O)cc2)C2C(=O)N(c3ccc4c(c3)OCO4)C(=O)C21 (stereo not drawn),i,i,i,i,i
COc1ccccc1CC(Cc1nc2ccccc2[nH]1)c1nc2ccccc2[nH]1 (stereo not drawn),i,i,-6*,i,i
COc1ccc(C)cc1N(C(=O)c1snc(C(N)=O)c1N)C(C(=O)NC1CCCC1)c1ccc(F)cc1 (stereo not drawn),i,i,-11*,i,i
COc1sc(SC)cc1/C=N/NC(=O)c1ccncc1,i,i,i,i,i
OCC1(CC2CCCCO2)CCN(Cc2ccccc2-c2ccco2)CC1 (stereo not drawn),i,i,i,i,75*
CCn1cc(C(=O)O)c(=O)c2cc(F)c(N3CCN(C)CC3)cc21,i,i,i,i,i
COC(=O)c1c(NC(=O)CSc2ncn[nH]2)sc(C)c1C,i,i,-7*,i,i
COC(=O)c1sccc1NC(=S)N1CCN(C)CC1,i,i,i,i,50*
CN(C)S(=O)(=O)c1ccc(C(=O)/C=C/c2cccnc2)cc1,i,i,i,i,i
CC1=CC=CC2=NC(=O)CC(C)(C(=O)O)N12 (stereo not drawn),i,i,i,i,i
NC(=O)NCCN1CCN(c2ncc(C(F)(F)F)cc2Cl)CC1,15*,i,i,i,i
COc1ccc(CNCc2ccc3c(c2)OCO3)cc1Br,i,i,i,i,43*
CC(C)c1ccc(NC(=O)CSc2nc3ccccc3nc2N2CCCC2)cc1,i,i,i,i,i
CCc1ccc(/C(C)=N/NC(=O)CNC(=O)/C=C/c2ccco2)cc1,i,i,i,i,i
CCCCN(CC)CCCNC(=O)CC1Oc2ccccc2NC1=O (stereo not drawn),i,i,i,i,56*
Cc1ccc(N(Cc2cc3ccc(C)cc3[nH]c2=O)S(=O)(=O)c2ccccc2)cc1,i,i,i,i,i
Cc1ccc(S(=O)(=O)Nc2cc3c4c(c2)CCN4C(=O)CC3)cc1,i,i,i,i,i
CCCCCCCC[n+]1cccc2c3ccccc3ccc21,i,i,-6*,i,i
